“Also recorded” adds a separate entry of the source.
How the values were obtained:
Format in all cases: biochemical
human recombinant UGT1A1 = biological target: T1, human recombinant UGT1A1 (Homo sapiens, UniProt P22309); experiment: UGT-Glo luminescent inhibition assay, human recombinant UGT1A1
T1 sequence (P22309 26-533): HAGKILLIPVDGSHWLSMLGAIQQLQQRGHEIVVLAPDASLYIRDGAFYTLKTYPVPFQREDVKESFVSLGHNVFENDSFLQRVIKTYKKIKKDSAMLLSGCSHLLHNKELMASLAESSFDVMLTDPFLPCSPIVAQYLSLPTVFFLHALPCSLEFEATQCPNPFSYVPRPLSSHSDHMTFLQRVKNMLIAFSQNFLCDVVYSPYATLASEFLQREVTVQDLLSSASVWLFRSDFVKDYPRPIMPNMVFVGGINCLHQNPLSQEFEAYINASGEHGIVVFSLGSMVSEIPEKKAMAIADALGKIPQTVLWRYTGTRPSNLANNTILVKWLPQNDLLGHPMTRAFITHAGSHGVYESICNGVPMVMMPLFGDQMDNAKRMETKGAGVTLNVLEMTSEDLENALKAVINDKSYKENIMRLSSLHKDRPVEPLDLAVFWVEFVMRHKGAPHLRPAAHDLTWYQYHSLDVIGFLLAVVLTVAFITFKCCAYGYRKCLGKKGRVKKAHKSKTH
Summary of the method: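 UGT-Glo luminescent assay at 37°C with 0.1 mg/mL UGT supersomes, 20 µM multienzyme substrate and 4 mM UDPGA. Incubation was 90 min for UGT1A1 and 60 min for UGT2B7. Reactions were stopped with luciferin detection reagent plus D-cysteine for 20 min at room temperature, then luminescence read. Control microsomes lacking UGT served as negative control. Extracts were tested at 0.1–1000 µg/mL and constituents at 0.02–200 µM. IC50 was fitted by nonlinear regression; three determinations from two experiments.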

[1] = biological target: human glutathione transferase Pi-1 (hGSTP1) (Homo sapiens, UniProt P09211); experiment: Inhibition of human GST Pi-1
Summary of the method: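 Purified recombinant human GSTP1 (0.003 mg/mL) in 0.1 M potassium phosphate, pH 6.5, with 0.001 M GSH and CDNB as substrate. Test compounds were tested at 0.01–500 µM and extracts at 0.01–1000 µg/mL. CDNB–GSH conjugation was read at 340 nm over 20 min. The blank replaced enzyme with buffer. Activity is expressed as percent of no-inhibitor control, 5 replicates.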

[2] = system: rat liver UDP-glucuronosyltransferase enzyme (rat liver microsomes); experiment: Inhibition of rat liver UGT in rat liver microsomes; settings: up to the highest concentration investigated
human recombinant UGT2B7 = biological target: T2, human recombinant UGT2B7 (Homo sapiens, UniProt P16662); experiment: UGT-Glo luminescent inhibition assay, human recombinant UGT2B7; settings: human recombinant enzyme
T2 sequence (P16662 24-529): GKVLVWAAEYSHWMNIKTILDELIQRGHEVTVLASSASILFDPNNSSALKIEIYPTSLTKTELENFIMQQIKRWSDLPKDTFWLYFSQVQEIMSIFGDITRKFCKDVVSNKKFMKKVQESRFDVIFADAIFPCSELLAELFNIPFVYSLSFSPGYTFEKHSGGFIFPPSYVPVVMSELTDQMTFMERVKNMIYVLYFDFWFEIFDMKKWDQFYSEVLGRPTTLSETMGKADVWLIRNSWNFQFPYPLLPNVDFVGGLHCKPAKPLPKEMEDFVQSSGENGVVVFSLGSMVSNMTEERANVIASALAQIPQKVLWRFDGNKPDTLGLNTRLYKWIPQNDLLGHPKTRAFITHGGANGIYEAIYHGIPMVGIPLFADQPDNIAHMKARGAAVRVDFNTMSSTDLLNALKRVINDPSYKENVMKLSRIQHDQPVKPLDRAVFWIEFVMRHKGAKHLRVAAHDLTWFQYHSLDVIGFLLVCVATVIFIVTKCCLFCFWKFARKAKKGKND

[3] = system: rat liver glutathione transferase enzyme; experiment: Inhibition of rat liver GST
Summary of the method: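 Rat liver cytosol was the 100,000 ×g 60 min supernatant, taken after a 12,500 ×g spin of homogenate in 67 mM phosphate, pH 7.4, with 1.15% KCl. Assay used 0.125 mg/mL cytosol, 0.1 M potassium phosphate pH 6.5, 0.001 M GSH and CDNB, read at 340 nm for 5 min. Blanks used cytosol heat-denatured at 60°C for 20 min.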

human glutathione transferase Pi-1 (hGSTP1), sequence (P09211 2-210 limits assumed): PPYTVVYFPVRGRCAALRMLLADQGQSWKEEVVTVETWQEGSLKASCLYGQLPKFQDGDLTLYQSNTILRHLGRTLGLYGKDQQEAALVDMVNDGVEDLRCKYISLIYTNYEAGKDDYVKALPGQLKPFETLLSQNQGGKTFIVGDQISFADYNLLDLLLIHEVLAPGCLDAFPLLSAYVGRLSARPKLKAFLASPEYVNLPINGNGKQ

Compound	inhibition of UGT1A1 (in words) (human recombinant UGT1A1; human recombinant enzyme)	inhibition of hGSTP1 (in words) [1]	percentage of inhibition of hGSTP1 activity ([1]; at the highest concentration determined (compounds 500 µM))	inhibition of rat liver UGT enzyme activity (in words) [2]	inhibition of UGT2B7 (in words) (human recombinant UGT2B7)	inhibition of rat liver GST (in words) [3]	inhibitory effect on UGT1A1 compared to UGT2B7 (human recombinant UGT1A1; ratio of IC50 values UGT2B7/UGT1A1)	inhibition at 500 µM ([1]; read-out: percentage of inhibition of hGSTP1 activity)	IC50, rat liver GST ([3]; CDNB substrate, mean ± SEM, n = 5)
CC(C)=CCCC(C)c1ccc(C)cc1 (centres unmarked) [Curcumene, curcumene]	weaker inhibition	did not show inhibition	< 50%	did not show any inhibition	did not show any inhibition; also recorded: weaker inhibition	very low inhibition or no inhibition	–	–	–
CC(C)=CCC[C@@H](C)c1ccc(C)c(O)c1 [Xanthorrhizol, xanthorrhizol]	–	did not show inhibition	–	–	–	very low inhibition or no inhibition	3 times	< 50%	–
Tannic acid [reference compound]	–	–	–	–	–	–	–	–	4.83 ± 2.29 µg/mL

From article PMC5004525 (Pharmacognosy Research, 2016)
